In ChEMBL document CHEMBL4393678, “Novel Tetrahydroquinazolinamines as Selective Histamine 3 Receptor Antagonists for the Treatment of Obesity” (J Med Chem, 2019):
Active and inactive are the calls of the source. No cut-off for these calls is given here.

Legend:
[1] = molecular target: T1, 5-hydroxytryptamine receptor 2C (Homo sapiens) (UniProt P28335); assay: Antagonist activity at 5HT2CR (unknown origin) expressed in HEK293 cells harboring luc2P/NFAT-RE plasmid at 10 uM after 6 to 8 hrs by luciferase reporter gene assay; type: cell-based
T1 sequence (whole entry): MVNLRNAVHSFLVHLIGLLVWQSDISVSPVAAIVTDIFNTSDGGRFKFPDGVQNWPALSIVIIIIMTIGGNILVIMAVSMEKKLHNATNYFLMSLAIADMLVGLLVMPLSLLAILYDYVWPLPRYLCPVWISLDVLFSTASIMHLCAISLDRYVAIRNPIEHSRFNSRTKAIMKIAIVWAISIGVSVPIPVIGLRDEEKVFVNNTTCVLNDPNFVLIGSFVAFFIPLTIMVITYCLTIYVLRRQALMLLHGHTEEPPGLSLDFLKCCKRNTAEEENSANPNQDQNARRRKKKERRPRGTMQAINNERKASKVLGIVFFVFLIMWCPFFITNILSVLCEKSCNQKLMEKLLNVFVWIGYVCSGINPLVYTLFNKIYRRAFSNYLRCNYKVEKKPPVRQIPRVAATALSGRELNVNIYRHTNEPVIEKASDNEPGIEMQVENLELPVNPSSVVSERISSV
In short: (§1)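 NFAT-RE luciferase assay in HEK293T cells transiently co-transfected with luc2P/NFAT-RE plasmid and receptor plasmid. Cells plated in DMEM and incubated overnight at 37 °C, 5% CO₂. Compounds and reference ligands applied for 6-8 h. Luciferase read after adding Bright-Glo substrate (1 mg/ml final).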

[2] = Ratio of AUClast in C57BL/6J mouse brain to AUClast in C57BL/6J mouse serum; type: ADME
In short: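 Male C57BL/6J mice (6–8 weeks) were fasted 12–16 h, then given a single oral dose of 20 mg/kg as a 2.5 mg/mL suspension in 1% gum acacia/water (n=5 per time point). Serum and brain (homogenised 1:6 in PBS) were sampled up to 24 h. Parent and demethylated metabolite were measured by LC-MS/MS (range 0.25–200 ng/mL). AUC ran to the last observation.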

[3] = molecular target: Histamine H1 receptor (Homo sapiens) (UniProt P35367); assay: Antagonist activity at H1R (unknown origin) expressed in HEK293 cells harboring luc2P/NFAT-RE plasmid at 10 uM after 6 to 8 hrs by luciferase reporter gene assay; type: cell-based; in short: as §1
Sequence of Histamine H1 receptor (Homo sapiens) (P35367 whole entry): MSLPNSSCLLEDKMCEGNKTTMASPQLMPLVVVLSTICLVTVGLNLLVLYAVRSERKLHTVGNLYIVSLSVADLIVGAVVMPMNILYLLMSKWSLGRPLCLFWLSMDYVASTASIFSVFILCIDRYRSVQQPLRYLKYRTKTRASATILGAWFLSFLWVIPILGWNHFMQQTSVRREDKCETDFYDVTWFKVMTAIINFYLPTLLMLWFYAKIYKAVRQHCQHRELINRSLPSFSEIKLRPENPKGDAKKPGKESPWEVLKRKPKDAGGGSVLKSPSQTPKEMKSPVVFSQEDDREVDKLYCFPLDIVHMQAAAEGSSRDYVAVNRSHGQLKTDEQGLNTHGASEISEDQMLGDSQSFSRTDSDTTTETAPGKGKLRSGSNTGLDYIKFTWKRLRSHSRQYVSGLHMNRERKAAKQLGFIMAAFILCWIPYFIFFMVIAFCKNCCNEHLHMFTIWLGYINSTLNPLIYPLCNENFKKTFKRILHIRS

[4] = test system: Mus musculus; assay: Anti-obesity activity in 16 hrs fasted db/db-induced obese C57BL/6J mouse model assessed as improvement in glucose homeostasis at 20 mg/kg, po treated prior to glucose addition measured after 15 to 120 mins by IPGTT; type: functional, organism-based
In short: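 Mice fasted 16 h; baseline tail-vein glucose read by glucometer. Glucose given i.p. at 2 g/kg (C57BL/6J) or 1 g/kg (db/db).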

[5] = Toxicity in lean C57BL/6J mouse assessed as change in body fat mass at 10 to 20 mg/kg, po measured after 6 weeks; type: organism-based; conditions: in vivo, 1008 h
[6] = molecular target: Histamine H4 receptor (Homo sapiens) (UniProt Q9H3N8); assay: (§2) Antagonist activity at recombinant human Gi-coupled H4 receptor expressed in HEK293T cells assessed as reduction in histamine-induced inhibition of forskolin-stimulated cAMP accumulation at 10 uM preincubated for 10 to 15 followed by histamine addition for 10 mins and subsequent forskolin-stimulation by Glo-sensor assay; type: functional, cell-based
Sequence of Histamine H4 receptor (Homo sapiens) (Q9H3N8 whole entry): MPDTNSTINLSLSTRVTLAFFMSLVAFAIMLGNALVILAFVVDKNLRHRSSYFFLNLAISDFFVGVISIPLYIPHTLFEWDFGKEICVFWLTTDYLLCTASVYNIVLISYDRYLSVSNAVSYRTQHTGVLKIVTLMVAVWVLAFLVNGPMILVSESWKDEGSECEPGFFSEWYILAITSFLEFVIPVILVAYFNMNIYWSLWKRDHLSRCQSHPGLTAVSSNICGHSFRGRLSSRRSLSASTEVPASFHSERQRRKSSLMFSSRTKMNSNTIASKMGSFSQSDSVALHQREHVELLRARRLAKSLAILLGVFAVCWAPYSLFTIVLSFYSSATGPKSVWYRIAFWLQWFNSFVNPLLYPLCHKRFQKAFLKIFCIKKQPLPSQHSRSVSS

[7] = molecular target: T2, G-protein coupled bile acid receptor 1 (Homo sapiens) (UniProt Q8TDU6); assay: as §2, with “Gs-coupled GPBAR1 (unknown origin)” for “recombinant human Gi-coupled H4 receptor”, “accumulation” for “accumulation at 10 uM”; type: functional, cell-based
T2 sequence (whole entry): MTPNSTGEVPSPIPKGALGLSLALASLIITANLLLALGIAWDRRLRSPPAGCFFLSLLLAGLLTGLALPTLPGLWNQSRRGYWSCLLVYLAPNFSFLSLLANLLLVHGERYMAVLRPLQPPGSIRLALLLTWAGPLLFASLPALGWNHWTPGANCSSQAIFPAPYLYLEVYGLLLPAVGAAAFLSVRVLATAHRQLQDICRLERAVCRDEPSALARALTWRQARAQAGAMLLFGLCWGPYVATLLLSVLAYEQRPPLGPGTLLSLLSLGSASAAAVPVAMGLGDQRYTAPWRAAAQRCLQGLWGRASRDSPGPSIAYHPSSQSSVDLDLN

[8] = test system: Mus musculus; assay: Anorexic effect in high fat diet-induced obese C57BL/6J mouse model assessed as reduction in cumulative food intake at 10 mg/kg, po pretreated for 30 mins followed by food addition measured after 4 hrs relative to control; type: functional; parameters: scale not given: the % may be the effect or the level left
In short: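 Male C57BL/6J mice on high-fat diet, starved 12 h (8 am–8 pm) with water available, housed singly. Oral dose in 5% gum acacia in normal saline, vehicle group alongside. Food given 30 min after dosing, and cumulative intake measured over the 4 h night phase (9 pm–1 am). One-way ANOVA with Newman-Keuls test.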

[9] = Drug level in C57BL/6J mouse brain at 4 hrs post-dose by equilibrium dialysis method; type: ADME, tissue-based; conditions: in vivo
In short: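 Unbound brain level derived from brain concentration after 20 mg/kg oral dose, multiplied by unbound fraction from brain-homogenate equilibrium dialysis; given at Cmax and at 4 h.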

[10] = test system: Mus musculus; assay: Anti-obesity activity in high fat diet-induced obese C57BL/6J mouse model assessed as change in HDL level at 10 to 20 mg/kg, po measured after 6 weeks; type: functional, organism-based
In short: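 At the end of treatment (six weeks HFD, four weeks db/db), mice euthanized with avertin 350 mg/kg. Blood taken by cardiac puncture into 3.8% sodium citrate. Plasma separated at 4000 rpm and stored at -80 °C. TG, TC, HDLc and LDLc measured on a bio-analyzer.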

[11] = molecular target: D(1A) dopamine receptor (Homo sapiens) (UniProt P21728); assay: Agonist activity at Gs-coupled D1 receptor (unknown origin) expressed in HEK293T cells assessed as inhibition of forskolin-stimulated cAMP accumulation preincubated for 10 to 15 followed by forskolin-stimulation by Glo-sensor assay; type: functional, cell-based
Sequence of D(1A) dopamine receptor (Homo sapiens) (P21728 whole entry): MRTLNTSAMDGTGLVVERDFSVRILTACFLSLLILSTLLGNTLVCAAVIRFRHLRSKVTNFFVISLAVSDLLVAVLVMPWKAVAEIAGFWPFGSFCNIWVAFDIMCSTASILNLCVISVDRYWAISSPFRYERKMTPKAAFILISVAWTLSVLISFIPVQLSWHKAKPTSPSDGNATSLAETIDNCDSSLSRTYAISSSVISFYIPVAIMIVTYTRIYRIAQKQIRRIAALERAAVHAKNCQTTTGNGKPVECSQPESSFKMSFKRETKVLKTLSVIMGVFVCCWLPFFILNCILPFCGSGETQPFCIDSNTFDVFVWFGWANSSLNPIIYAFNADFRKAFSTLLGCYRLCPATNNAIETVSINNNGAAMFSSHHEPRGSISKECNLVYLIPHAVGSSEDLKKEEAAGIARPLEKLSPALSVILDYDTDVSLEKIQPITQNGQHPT

[12] = Tmax in C57BL/6J mouse brain assessed as 4-(2-Amino-8-methyl-5,6,7,8-tetrahydroquinazolin-4-yl)phenol level at 20 mg/kg, po by LC-MS/MS analysis; type: ADME, organism-based; conditions: in vivo
In short: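 Male C57BL/6J mice (6-8 weeks, 20 ± 5 g) fasted overnight (12-16 h) got a single 20 mg/kg oral dose as 2.5 mg/mL suspension in 1% w/v gum acacia; n=5 per time point. Serum and brain (PBS homogenate 1:6 w/v) sampled up to 24 h. Parent and demethylated metabolite quantified by LC-MS/MS after liquid-liquid extraction (C18, MRM, phenacetin internal standard; linear 0.25-200 ng/mL). Two-compartment open model fit.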

Structure (SMILES): COc1ccc(-c2nc(N)nc3c2CCCC3C)cc1 (racemic)
- inhibition [1]: inactive
- Ratio AUC [2]: 16.2%
- inhibition [3]: inactive
- Activity [4]: Active
- Activity [5]: Non-Toxic
- inhibition [6]: inactive
- inhibition [7]: inactive
- Activity [8]: 26%
- Drug uptake [9]: 20.8 nM
- Activity [10]: inactive
- inhibition [11]: inactive
- Tmax [12]: 30 min
